Results taken from ChEMBL document CHEMBL1124678, “New anticancer agents: alterations of the carbamate group of ethyl (5-amino-1,2-dihydro-3-phenylpyrido[3,4-b]pyrazin-7-yl)car bamates” (J Med Chem, 1989).

Experiments:
[1] = tested on: L1210; experiment: The compound was tested in vitro for growth of inhibitory activity against lymphoid leukemia L1210 cells; assay type: functional, cell-based, Mus musculus
Procedure, shortened: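 Cultured L1210 lymphoid leukemia cells exposed to agent for 48 h; proliferation measured against untreated control growth. IC50 is the nanomolar concentration holding growth to 50% of control; some values averaged from two determinations.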

[2] = tested on: P388; experiment: Increase in the life span of mice implanted with lymphocytic leukemia P388 at the highest nontoxic dose of 1 mg/Kg given to the compound intraperitoneally; assay type: functional; details: Mus musculus, P388, ip
[3] = tested on: L1210; experiment: Mitotic index (fraction of cells in mitosis divided by total cells ) for cultured lymphoid leukemia L1210 cells; assay type: functional, Mus musculus
Procedure, shortened: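 Cultured L1210 lymphoid leukemia cells exposed to agent for 12 h; mitotic index scored as fraction of cells in mitosis over total cells. Value is the nanomolar concentration giving a mitotic index of 0.5 (MI0.5).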

[4] = tested on: P388; experiment: Increase in the life span of mice implanted with lymphocytic leukemia P388 at the highest nontoxic dose of 200 mg/Kg given to the compound intraperitoneally; assay type: functional; details: Mus musculus, P388, ip
[5] = tested on: P388; experiment: Increase in the life span of mice implanted with lymphocytic leukemia P388 at the highest nontoxic dose of 1.5 mg/kg given to the compound intraperitoneally; assay type: functional; details: Mus musculus, P388, ip, route intraperitoneal
[6] = tested on: P388; experiment: Increase in the life span of mice implanted with lymphocytic leukemia P388 at the highest nontoxic dose of 200 mg/Kg given to the compound intraperitoneally on day 1; assay type: functional; details: Mus musculus, P388, ip, 24 h
[7] = tested on: P388; experiment: Increase in the life span of mice implanted with lymphocytic leukemia P388 at the highest nontoxic dose of 12 mg/Kg given to the compound intraperitoneally; assay type: functional; details: Mus musculus, P388, ip
[8] = tested on: P388; experiment: Increase in the life span of mice implanted with lymphocytic leukemia P388 at the highest nontoxic dose of 25 mg/Kg given to the compound intraperitoneally; assay type: functional; details: Mus musculus, P388, ip
[9] = tested on: P388; experiment: Increase in the life span of mice implanted with lymphocytic leukemia P388 at the highest nontoxic dose of 50 mg/Kg given to the compound intraperitoneally; assay type: functional; details: Mus musculus, P388, ip
[10] = tested on: P388; experiment: Increase in the life span of mice implanted with lymphocytic leukemia P388 at the highest nontoxic dose of 0.5 mg/Kg given to the compound intraperitoneally; assay type: functional; details: Mus musculus, P388, ip
[11] = tested on: P388; experiment: Increase in the life span of mice implanted with lymphocytic leukemia P388 at the highest nontoxic dose of 2 mg/Kg given to the compound intraperitoneally; assay type: functional; details: Mus musculus, P388, ip

CC(=O)Nc1cc2c(c(NC(C)=O)n1)N=C(c1ccccc1)C(C)N2C(C)=O (stereo not given)
IC50 ([1]; Mus musculus, L1210): > 100 nM

CCOC(=O)Nc1cc2c(c(N)n1)N=C(c1ccccc1)C(C)N2.Cl (stereo not given)
ILS at 1 mg/kg [2]: 75% | IC50 ([1]; Mus musculus, L1210): 0.51 nM | MI0.5 [3]: 1.5 nM

CCOC(=O)Nc1nc(NC(=O)OCC)c2c(c1N)NC(C)C(c1ccccc1)=N2 (stereo not given)
IC50 ([1]; Mus musculus, L1210): > 300 nM | ILS at 200 mg/kg [4]: 0%

CC[C@]1(O)C[C@H]2CN(CCc3c([nH]c4ccccc34)[C@@](C(=O)OC)(c3cc4c(cc3OC)N(C=O)[C@H]3[C@@](O)(C(=O)OC)[C@H](OC(C)=O)[C@]5(CC)C=CCN6CC[C@]43[C@@H]65)C2)C1 [VINCRISTINE]
IC50 ([1]; Mus musculus, L1210): 3.4 nM | MI0.5 [3]: 11 nM | ILS at 1.5 mg/kg [5]: 122%

Nc1nc(NC(=O)OC2CCCCC2)cc2c1N=C(c1ccccc1)CN2
ILS at 200 mg/kg [6]: 0% | IC50 ([1]; Mus musculus, L1210): 230 nM | MI0.5 [3]: 260 nM

COc1cc2c(c(OC)c1OC)-c1ccc(OC)c(=O)cc1[C@@H](NC(C)=O)CC2 [COLCHICINE]
IC50 ([1]; Mus musculus, L1210): 6.4 nM | MI0.5 [3]: 21 nM

CNC(=O)Nc1cc2c(c(N)n1)N=C(c1ccccc1)C(C)N2 (stereo not given)
IC50 ([1]; Mus musculus, L1210): 20 nM | ILS at 12 mg/kg [7]: 0%

CC1Nc2cc(NC(=O)OCc3ccccc3)nc(N)c2N=C1c1ccccc1 (stereo not given)
IC50 ([1]; Mus musculus, L1210): 63 nM

CC1Nc2cc(N)nc(N)c2N=C1c1ccccc1 (stereo not given)
IC50 ([1]; Mus musculus, L1210): 500 nM | MI0.5 [3]: 850 nM

CCOC(=O)Nc1cc2c(c(NC(C)=O)n1)N=C(c1ccccc1)CN2
ILS at 25 mg/kg [8]: 49% | IC50 ([1]; Mus musculus, L1210): 8.6 nM | MI0.5 [3]: 23 nM

COC(=O)Nc1cc2c(c(N)n1)N=C(c1ccccc1)C(C)N2 (stereo not given)
ILS at 1 mg/kg [2]: 88% | IC50 ([1]; Mus musculus, L1210): 0.54 nM | MI0.5 [3]: 0.8 nM

CCC(C)OC(=O)Nc1cc2c(c(N)n1)N=C(c1ccccc1)C(C)N2 (stereo not given)
IC50 ([1]; Mus musculus, L1210): 1.2 nM | ILS at 12 mg/kg [7]: 60%

Nc1nccc2c1N=C(c1ccccc1)CN2
IC50 ([1]; Mus musculus, L1210): 2800 nM | MI0.5 [3]: >10000 nM | ILS at 50 mg/kg [9]: 0%

CCOC(=O)Nc1cc2c(c(N)n1)N=C(c1ccccc1)C(C)N2.O=S(=O)(O)CCO (stereo not given)
ILS at 0.5 mg/kg [10]: 46% | IC50 ([1]; l1210): 0.54 nM | MI0.5 [3]: 0.74 nM

CCOC(=O)Nc1cc2c(c(N)n1)N=C(c1ccccc1)CN2
ILS at 2 mg/kg [11]: 51% | MI0.5 [3]: 2.8 nM
